TRPC6 inhibitor: mouse TRPC6 channel inhibitors, primary screen, cell-based, HEK293, membrane potential dye. Short transient receptor potential channel 6 (Mus musculus), Q61143. B-score at 10 µM. ACh-evoked depolarization; active compounds read low. hit rate 1.1% among 310,000;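 active = B-score under library mean minus 3 SD, initial fluorescence not abnormally high, positive integrated signal ratio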;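 also: B-score derived from integrated fluorescence ratio over the kinetic read; more negative B-score means stronger inhibition of depolarization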
TRPC4 inh: inhibitors of mouse TRPC4 channel, primary screen, Fluo4 calcium, HEK293 TRPC4beta/mu-opioid cells; AID 2247, 2010; Short transient receptor potential channel 4 (Mus musculus), Q9QUQ5; hit rate 0.39% among 300,000; B-score at 10 µM; DAMGO-evoked Fluo4 calcium flux; active compounds read low;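 active = B-score over 3 SD under the library average, no early fluorescence shift, positive overall ratio signal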
Target sequence (Q9QUQ5 whole entry, looked up): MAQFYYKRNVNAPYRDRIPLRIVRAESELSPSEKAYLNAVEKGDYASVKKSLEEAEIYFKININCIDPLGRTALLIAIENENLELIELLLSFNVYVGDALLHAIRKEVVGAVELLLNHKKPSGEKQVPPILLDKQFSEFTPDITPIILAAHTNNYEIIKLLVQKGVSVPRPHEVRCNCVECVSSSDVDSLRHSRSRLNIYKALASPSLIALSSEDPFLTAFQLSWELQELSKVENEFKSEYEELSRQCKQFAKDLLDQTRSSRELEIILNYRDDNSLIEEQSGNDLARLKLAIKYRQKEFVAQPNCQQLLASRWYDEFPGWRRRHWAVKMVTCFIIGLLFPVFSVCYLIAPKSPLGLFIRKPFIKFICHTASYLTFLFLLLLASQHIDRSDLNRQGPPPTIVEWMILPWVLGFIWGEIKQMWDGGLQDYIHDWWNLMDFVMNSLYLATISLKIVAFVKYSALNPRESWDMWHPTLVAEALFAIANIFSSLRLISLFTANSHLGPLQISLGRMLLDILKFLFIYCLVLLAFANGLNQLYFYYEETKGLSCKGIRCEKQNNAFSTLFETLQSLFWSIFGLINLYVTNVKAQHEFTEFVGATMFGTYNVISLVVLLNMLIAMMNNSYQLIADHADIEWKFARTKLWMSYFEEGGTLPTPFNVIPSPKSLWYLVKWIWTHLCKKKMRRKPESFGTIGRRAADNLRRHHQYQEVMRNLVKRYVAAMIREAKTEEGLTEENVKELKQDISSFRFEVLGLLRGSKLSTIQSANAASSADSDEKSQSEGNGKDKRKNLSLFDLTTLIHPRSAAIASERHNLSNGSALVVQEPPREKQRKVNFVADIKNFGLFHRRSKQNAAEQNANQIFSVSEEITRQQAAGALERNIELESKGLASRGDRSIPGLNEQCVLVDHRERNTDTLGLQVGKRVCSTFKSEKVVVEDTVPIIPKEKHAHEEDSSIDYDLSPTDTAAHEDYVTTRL
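Assay system: HEK293 cells with stable TRPC4beta plus mu-opioid receptor expression. Dosing: single dose. Measured by: Fluo4 Ca2+ flux fluorescence. Also added: DAMGO in two steps, submaximal then maximal. Read-out: B score from integrated Fluo4 fluorescence ratio.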
TRPC6 activator: mouse TRPC6 channel activators, primary screen, cell-based, HEK293, membrane potential dye; hit rate 0.13% among 310,000; Short transient receptor potential channel 6 (Mus musculus), Q61143; B-score at 10 µM; HEK293-TRPC6 membrane potential dye fluorescence; active compounds read high;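 active = B-score of the integrated fluorescence ratio above library mean plus 3 SD, and starting fluorescence ratio within library mean plus 5 SD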;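 also: higher score means more depolarization so channel activation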
TRPC4 potent: positive allosteric modulators of TRPC4, primary screen, cell-based, mouse TRPC4beta, HEK293 mu-opioid, Fluo-4 calcium; Short transient receptor potential channel 4 (Mus musculus), Q9QUQ5; DAMGO EC20, Fluo-4 Ca2+ flux; active compounds read high; B-score at 10 µM; hit rate 0.42% among 310,000; AID 2227, 2009;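 active = B-score of calcium response area above 5 SD of library B-scores, with initial fluorescence ratio within 5 SD of library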
TRPC4 act: activators of mouse TRPC4 channel, primary screen, Fluo4 calcium, HEK293 TRPC4beta/mu-opioid cells; B-score at 10 µM; Short transient receptor potential channel 4 (Mus musculus), Q9QUQ5; Fluo4 calcium fluorescence; active compounds read high; hit rate 0.49% among 310,000; AID 2237, 2010;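 active = B-score above 5 SD of library B-scores, and initial fluorescence ratio not above library mean plus 5 SD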;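 also: positive B-score marks a calcium rise read as TRPC4 activation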
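Material: HEK293 stable line with TRPC4beta plus mu-opioid receptor; technique: Fluo4 calcium-sensitive dye fluorescence, kinetic, 1 Hz baseline; timing: Fluo4 dye loading 45 min at room temperature, 110 s recording; controls: assay buffer as low control, maximal DAMGO as high control; read-out: integrated baseline-normalised fluorescence ratio, converted to per-well B score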
TRPC4 spec 2: second selectivity test of TRPC6 inhibitors: effect on mouse TRPC4 | shares compounds with TRPC6 inhibitor | HEK293 TRPC4/MOR, membrane potential dye fluorescence; channel activated by saturating DAMGO dose | inhibition, % at 10 µM | hit rate 42% among 920 | AID 2776;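 active = compounds whose fluorescence signal differed from control wells by over 3 SD, either direction, in both duplicate plates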
TRPC4 spec: mouse TRPC4 modulation by TRPC6 hits, confirmation, selectivity assay for TRPC6 inhibitor project, cell-based, HEK293 TRPC4/mu-opioid, membrane potential dye; hit rate 61% among 920; membrane potential fluorescence; shares compounds with TRPC6 inhibitor; activity change, negative = inhibition, % at 10 µM;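 active = rise or fall in signal beyond 3 SD of buffer-only wells in both replicate plates, either sign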;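 also: integrated kinetic ratio of fluorescence range over baseline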
HEK293 MPD ctr 2-1: nonspecific membrane potential effects, parental HEK293, confirmation, counter-screen for TRPC6 inhibitor project, cell-based, second counter screen. parental HEK293 membrane potential dye fluorescence; maximal acetylcholine challenge after compound addition. signal change vs control, % at 10 µM. AID 2779, 2010. shares compounds with TRPC6 inhibitor. hit rate 31% among 920;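 active = membrane potential signal moving either way by over 3 SD of the maximum-effect control, in both duplicate plates, meaning non-specific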
HEK293 MPD ctr-1: membrane potential modulation in parental HEK293, confirmation, counter-screen for TRPC6 inhibitor project, cell-based | shares compounds with TRPC6 inhibitor | parental HEK293 membrane potential dye fluorescence | membrane potential signal change, % at 10 µM | hit rate 60% among 920;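 active = membrane potential signal shifting up or down by more than 3 SD of buffer-only wells, on both duplicate plates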
HEK293 MPD ctr-2: parental HEK293 membrane potential modulation, confirmation, counter-screen for TRPC6 modulator project, cell-based; hit rate 51% among 2,400; shares compounds with TRPC6 inhibitor; membrane potential signal change, % at 10 µM; membrane potential dye fluorescence;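 active = membrane potential signal moves up or down beyond 5 SD from buffer-only wells, on both duplicate plates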
HEK293 MPD ctr 2-2: parental HEK293 nonspecific activity of TRPC6 modulators, second screen | shares compounds with TRPC6 inhibitor | membrane potential dye fluorescence; after compound, maximal acetylcholine stimulation | inhibition, % at 10 µM | hit rate 14% among 2,400 | AID 488926;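 active = membrane potential signal drops by more than 5 SD from the mean control signal, in both duplicate plates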
TRPC4/MOR mod: TRPC4 modulation by TRPC6 hit compounds, confirmation, selectivity assay for TRPC6 modulator project, cell-based, HEK293 TRPC4/mu-opioid, membrane potential dye, mouse; shares compounds with TRPC6 inhibitor; hit rate 69% among 2,400; membrane potential fluorescence; percent change from control (negative = decrease, positive = increase), % at 10 µM;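 active = membrane potential signal moved up or down beyond 5 SD of buffer control wells, in both duplicate plates, actives on both sides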
TRPC4/MOR inh 2: second selectivity test of TRPC6 modulators against mouse TRPC4. hit rate 55% among 2,400. inhibition, % at 10 µM. HEK293 TRPC4/mu-opioid, membrane potential dye fluorescence; stimulated with maximal-effect DAMGO. shares compounds with TRPC6 inhibitor;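 active = drop in membrane potential signal beyond 5 SD of the control wells in both duplicate plates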;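 also: TRPC4 counter screen for TRPC6 hits run under conditions tuned for TRPC6 not TRPC4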
TRPC6 block conf: mouse TRPC6 channel inhibitors, confirmation, HEK293 cells, membrane potential dye, duplicate | shares compounds with TRPC6 inhibitor | ACh-evoked depolarization | inhibition, % at 10 µM | hit rate 43% among 3,300 | AID 488960, 2010;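 active = fluorescence ratio falls more than 5 SD below the full-stimulation control mean, in both duplicate runs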;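 also: integrated fluorescence ratio of peak minus minimum over baseline after agonist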
TRPC6 act confirm: mouse TRPC6 channel activators, confirmation, HEK293 cells, membrane potential dye, duplicate. shares compounds with TRPC6 inhibitor. HEK293-TRPC6 membrane potential dye fluorescence, FDSS. activation, % at 10 µM. hit rate 11% among 2,800;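 active = ratio signal rise beyond 5 SD above unstimulated control wells' mean, seen in both duplicate runs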
Hits are given with their value; . = inactive; / = no result given. Only some compounds are listed: those with a hit (about 2.3% of all), similar ones and a draw of the others.

SMILES	TRPC6 inhibitor	TRPC4 inh	TRPC6 activator	TRPC4 potent	TRPC4 act	HEK293 MPD ctr-2	HEK293 MPD ctr 2-2	TRPC4/MOR mod	TRPC4/MOR inh 2	TRPC6 block conf	TRPC6 act confirm	others
CC(=O)c1cccc(Nc2cc(C)nc3ccccc23)c1	-5.6	.	.	.	.	-120%	.	-20%	48%	.	.
O=C(NC1CCCCC1)C(c1ccccc1)N(Cc1ccco1)C(=O)Cn1cnc2ccccc21 (configuration not stated)	.	.	17	.	.	277.0%	.	119.0%	.	.	109.0%
Cc1cccc(CN2CCCC(C(=O)c3ccc4c5c(cccc35)CC4)C2)n1 (configuration not stated)	.	.	.	.	.	/	/	/	/	/	/
CCN(CC)S(=O)(=O)c1ccc(N2CCCCC2)c(NC(=O)C2=COCCO2)c1	-6.05	.	14	.	.	177.5%	.	33.0%	.	88.5%	154.0%
COc1cccc(CNC(=O)CS(=O)(=O)Cc2nc(-c3ccc(C)cc3)oc2C)c1OC	.	.	.	.	.	/	/	/	/	/	/
Nc1nonc1C(=O)NCCNCc1ccccc1OCc1ccc(F)cc1	-6.31	.	.	.	.	141.0%	.	12.5%	86.5%	46.5%	/
COc1ccc(-c2csc(NC(C)c3nc4cc(Cl)c(Cl)cc4n3CCCO)n2)cc1 (configuration not stated)	.	.	.	.	.	/	/	/	/	/	/
Cc1ccc(NC(=O)N2CCCC2C(=O)Nc2c(C)cc(C)cc2C)cc1 (configuration not stated)	.	.	.	.	.	/	/	/	/	/	/
COc1ccccc1N1CCN(C(=O)c2cc(-c3ccccc3O)on2)CC1	-5.9	.	.	.	.	.	.	.	.	.	.
Cc1cc(C)c(OCCCNC2CCCC2)c(Br)c1	-5.4	.	12	.	.	201%	.	43%	54%	.	94%
CN(C)c1nc(N/N=C/c2c[nH]c3ccccc23)nc(N2CCOCC2)n1	.	.	.	.	.	/	/	/	/	/	/

Screens (PubChem BioAssay)
